# In ChEMBL document CHEMBL4396873, “Discovery of Potent, Selective, and Short-Acting Peptidic V2 Receptor Agonists” (J Med Chem, 2019):
# The source made the active and inactive calls. The calls are words filed in the database; no cut-off is given here. Numbered stars: 1 amine (or outer) side, 2 acyl side, 3 side chain; on linkers, the order of the positions; unused ones are H or OH. Bridge positions count the residues as written; N and C are the ends. Square brackets hold non-standard residues; d marks the D form. Peptide text beside a SMILES is read from it. * marks the point of attachment. Phe(4-Cl) = N[C@@H](Cc1ccc(Cl)cc1)C(=O)O; Phe(4-F) = N[C@@H](Cc1ccc(F)cc1)C(=O)O; 2Thi = N[C@@H](Cc1cccs1)C(=O)O; Agmatine = N=C(N)NCCCCN*; Thz = O=C(O)[C@@H]1CSCN1; X1 = O=C(CCC[*:2])[*:1]; Mpa = O=C(O)CCS
# How the values were obtained:
# [1] = biological target: T1, Oxytocin receptor (Homo sapiens) (UniProt P30559); assay: Agonist activity at human OTR stably expressed in CHOK1 cells up to 10000 nM by NFAT-luciferase reporter gene assay; format: cell-based
# T1 sequence (whole entry): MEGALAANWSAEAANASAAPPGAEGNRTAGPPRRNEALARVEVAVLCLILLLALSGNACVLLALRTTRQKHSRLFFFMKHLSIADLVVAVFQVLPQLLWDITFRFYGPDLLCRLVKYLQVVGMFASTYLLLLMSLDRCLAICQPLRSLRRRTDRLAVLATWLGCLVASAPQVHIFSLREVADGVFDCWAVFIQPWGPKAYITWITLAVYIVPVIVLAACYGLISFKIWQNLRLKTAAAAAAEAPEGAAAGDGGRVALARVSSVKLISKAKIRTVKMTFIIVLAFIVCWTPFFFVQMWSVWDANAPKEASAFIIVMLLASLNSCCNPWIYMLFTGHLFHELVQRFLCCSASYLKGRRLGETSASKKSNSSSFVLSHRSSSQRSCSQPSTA
# [2] = Clearance in Sprague-Dawley rat at 0.1 mg/kg, iv administered as cassette dose by LC-MS/MS analysis; format: ADME, organism-based; conditions: in vivo
# [3] = biological target: Vasopressin V1a receptor (Homo sapiens, UniProt P37288); assay: Agonist activity at recombinant human V1a receptor expressed in HEK293 cells up to 1000 nM measured after 5 hrs by luciferase reporter gene assay; format: cell-based; conditions: hek293, 5 h
# [4] = Protein binding in rat plasma at 200 to 1000 ng/ml measured after 15 mins by UC-LC/MS/MS analysis; format: ADME, cell-free; conditions: read-out: PPB (converted)
# Summary of the method: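 Peptide spiked into rat plasma to final 200-1000 ng/mL, incubated 15 min at 37 °C, ultracentrifuged at 773,000 xg for 30 min at 37 °C; middle-layer sample quantified by LC/MS/MS; binding (%) = (Ci − Cm)/Ci × 100; quadruplicate.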
# [5] = Non-renal clearance in nephrectomized Sprague-Dawley rat at 0.1 mg/kg, iv administered as cassette dose by LC-MS/MS analysis; format: ADME, organism-based; conditions: in vivo
# [6] = biological target: Vasopressin V2 receptor (Homo sapiens, UniProt P30518); assay: Agonist activity at recombinant human V2 receptor expressed in HEK293 cells measured after 5 hrs by cAMP response element driven luciferase reporter gene assay; format: functional, cell-based
# Vasopressin V2 receptor, sequence (P30518 whole entry): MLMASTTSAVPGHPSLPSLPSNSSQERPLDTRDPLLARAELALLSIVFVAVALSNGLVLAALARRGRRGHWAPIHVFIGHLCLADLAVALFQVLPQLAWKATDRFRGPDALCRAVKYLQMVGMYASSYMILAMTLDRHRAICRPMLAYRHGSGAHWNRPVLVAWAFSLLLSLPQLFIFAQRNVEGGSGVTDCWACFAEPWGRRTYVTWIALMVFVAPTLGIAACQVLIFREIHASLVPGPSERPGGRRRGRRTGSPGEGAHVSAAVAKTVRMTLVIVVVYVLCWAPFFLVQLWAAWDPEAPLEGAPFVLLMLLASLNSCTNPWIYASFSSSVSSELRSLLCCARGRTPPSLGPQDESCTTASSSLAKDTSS
# Vasopressin V1a receptor, sequence (P37288 whole entry): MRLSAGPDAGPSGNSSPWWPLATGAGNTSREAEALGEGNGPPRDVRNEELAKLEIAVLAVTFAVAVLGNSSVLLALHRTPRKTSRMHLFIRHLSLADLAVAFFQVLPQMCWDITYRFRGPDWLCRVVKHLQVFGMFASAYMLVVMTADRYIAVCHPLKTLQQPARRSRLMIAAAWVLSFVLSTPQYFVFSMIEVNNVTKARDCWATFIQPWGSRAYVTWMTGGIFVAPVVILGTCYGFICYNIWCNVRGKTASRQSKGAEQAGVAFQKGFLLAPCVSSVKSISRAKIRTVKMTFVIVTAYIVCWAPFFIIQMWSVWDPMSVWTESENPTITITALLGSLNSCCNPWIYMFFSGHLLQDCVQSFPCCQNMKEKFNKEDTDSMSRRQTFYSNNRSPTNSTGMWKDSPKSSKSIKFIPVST
Activity [1],clearance [2] [mL/min/kg],Activity [3],fraction unbound at […] [4],CL [5] [%],EC50 [6] [nM],SMILES
inactive,21,Not Active,0.16,–,–,CC(C)[C@@H]1NC(=O)[C@H](Cc2cccs2)NC(=O)[C@H](Cc2ccc(Cl)cc2)NC(=O)CCCSC[C@@H](C(=O)N2CCC[C@H]2C(=O)N[C@H](CCCNC(=N)N)C(=O)NCC2CC2)NC(=O)[C@H](CC(N)=O)NC1=O
inactive,10,Not Active,0.16,49,–,CCNC(=O)[C@@H](CCCNC(=N)N)NC(=O)[C@@H]1CCCN1C(=O)[C@@H]1CSCCCC(=O)N[C@@H](Cc2ccc(Cl)cc2)C(=O)N[C@@H](Cc2cccs2)C(=O)N[C@@H](C(C)C)C(=O)N[C@@H](CC(N)=O)C(=O)N1
inactive,4,Not Active,0.1,58,–,CCNC(=O)[C@@H](CCCNC(=N)N)NC(=O)[C@@H]1C[C@@H](O)CN1C(=O)[C@@H]1CCSCCC(=O)N[C@@H](Cc2ccc(Cl)cc2)C(=O)N[C@@H](Cc2cccs2)C(=O)N[C@@H](C(C)C)C(=O)N[C@@H](CC(N)=O)C(=O)N1
inactive,5.9,Not Active,0.08,–,0.2,CC(C)CNC(=O)[C@@H](CCCNC(=N)N)NC(=O)[C@@H]1C[C@@H](O)CN1C(=O)[C@@H]1CCSCCC(=O)N[C@@H](Cc2ccc(Cl)cc2)C(=O)N[C@@H](Cc2cccs2)C(=O)N[C@@H](C(C)C)C(=O)N[C@@H](CC(N)=O)C(=O)N1
inactive,9.9,Not Active,0.04,85,–,CC(C)[C@@H]1NC(=O)[C@H](Cc2ccc(F)cc2)NC(=O)[C@H](Cc2ccc(Cl)cc2)NC(=O)CCCSC[C@@H](C(=O)N2CSC[C@H]2C(=O)NCCCCNC(=N)N)NC(=O)[C@H](CC(N)=O)NC1=O ([Phe(4-Cl)][Phe(4-F)]VNC[Thz]-Agmatine; linker N-5 via X1)
inactive,16,Not Active,0.16,90,–,CC(C)[C@@H]1NC(=O)[C@H](Cc2cccs2)NC(=O)[C@H](Cc2ccc(Cl)cc2)NC(=O)CCCSC[C@@H](C(=O)N2CSC[C@H]2C(=O)NCCCCNC(=N)N)NC(=O)[C@H](CC(N)=O)NC1=O ([Phe(4-Cl)][2Thi]VNC[Thz]-Agmatine; linker N-5 via X1)
inactive,7.8,Not Active,0.13,–,–,CC(C)CNC(=O)[C@@H](CCCNC(=N)N)NC(=O)[C@@H]1C[C@@H](O)CN1C(=O)[C@@H]1CSCCCC(=O)N[C@@H](Cc2ccc(Cl)cc2)C(=O)N[C@@H](Cc2cccs2)C(=O)N[C@@H](C(C)C)C(=O)N[C@@H](CC(N)=O)C(=O)N1
–,9.6,Not Active,0.69,–,0.05,CC(C)[C@@H]1NC(=O)[C@H](Cc2ccccc2)NC(=O)[C@H](Cc2ccc(O)cc2)NC(=O)CCSSC[C@@H](C(=O)N2CCC[C@H]2C(=O)N[C@H](CCCNC(=N)N)C(=O)NCC(N)=O)NC(=O)[C@H](CC(N)=O)NC1=O ([Mpa]YFVNCP[dR]G-NH2; disulfide 1-6)
inactive,26,Not Active,0.16,59,–,CCCNC(=O)[C@@H](CCCNC(=N)N)NC(=O)[C@@H]1CCCN1C(=O)[C@@H]1CSCCCC(=O)N[C@@H](Cc2ccc(Cl)cc2)C(=O)N[C@@H](Cc2cccs2)C(=O)N[C@@H](C(C)C)C(=O)N[C@@H](CC(N)=O)C(=O)N1
inactive,10,Not Active,0.09,67,–,CC(C)[C@@H]1NC(=O)[C@H](Cc2cccs2)NC(=O)[C@H](Cc2ccc(Cl)cc2)NC(=O)CCCSC[C@@H](C(=O)N2CCC[C@H]2C(=O)N[C@H](CCCNC(=N)N)C(=O)NC2CC2)NC(=O)[C@H](CC(N)=O)NC1=O
inactive,–,Not Active,–,–,–,CC(C)CNC(=O)[C@@H](CCCNC(=N)N)NC(=O)[C@@H]1CCCN1C(=O)[C@@H]1CCSCCC(=O)N[C@@H](Cc2ccc(Cl)cc2)C(=O)N[C@@H](Cc2cccs2)C(=O)N[C@@H](C(C)C)C(=O)N[C@@H](CC(N)=O)C(=O)N1
inactive,3.3,Not Active,0.09,–,0.29,CCNC(=O)[C@@H](CCCNC(=N)N)NC(=O)[C@@H]1C[C@@H](O)CN1C(=O)[C@@H]1CSCCCC(=O)N[C@@H](Cc2ccc(Cl)cc2)C(=O)N[C@@H](Cc2ccccc2)C(=O)N[C@@H](C(C)C)C(=O)N[C@@H](CC(N)=O)C(=O)N1
inactive,31,Not Active,0.11,57,–,CCCCNC(=O)[C@@H](CCCNC(=N)N)NC(=O)[C@@H]1CCCN1C(=O)[C@@H]1CSCCCC(=O)N[C@@H](Cc2ccc(Cl)cc2)C(=O)N[C@@H](Cc2cccs2)C(=O)N[C@@H](C(C)C)C(=O)N[C@@H](CC(N)=O)C(=O)N1
inactive,24,Not Active,0.14,63,–,CC(C)CNC(=O)[C@@H](CCCNC(=N)N)NC(=O)[C@@H]1CCCN1C(=O)[C@@H]1CSCCCC(=O)N[C@@H](Cc2ccc(Cl)cc2)C(=O)N[C@@H](Cc2cccs2)C(=O)N[C@@H](C(C)C)C(=O)N[C@@H](CC(N)=O)C(=O)N1
–,7.1,Not Active,0.05,47,–,CCNC(=O)[C@@H](CCCNC(=N)N)NC(=O)[C@@H]1CCCN1C(=O)[C@@H]1CSSCCC(=O)N[C@@H](Cc2ccc(Cl)cc2)C(=O)N[C@@H](Cc2ccccc2)C(=O)N[C@@H](C(C)C)C(=O)N[C@@H](CC(N)=O)C(=O)N1
inactive,7.5,Not Active,0.06,–,–,CC(C)[C@@H]1NC(=O)[C@H](Cc2ccc(F)cc2)NC(=O)[C@H](Cc2ccc(Cl)cc2)NC(=O)CCCSC[C@@H](C(=O)N2CCC[C@H]2C(=O)NCCCCNC(=N)N)NC(=O)[C@H](CC(N)=O)NC1=O ([Phe(4-Cl)][Phe(4-F)]VNCP-Agmatine; linker N-5 via X1)
inactive,31,Not Active,0.17,90,–,CCCNC(=O)[C@@H](CCCNC(=N)N)NC(=O)[C@@H]1CSCN1C(=O)[C@@H]1CSCCCC(=O)N[C@@H](Cc2ccc(Cl)cc2)C(=O)N[C@@H](Cc2cccs2)C(=O)N[C@@H](C(C)C)C(=O)N[C@@H](CC(N)=O)C(=O)N1
inactive,8.7,Not Active,0.69,45,–,CC(C)[C@@H]1NC(=O)[C@H](Cc2ccc(F)cc2)NC(=O)[C@H](Cc2ccc(O)cc2)NC(=O)CCCSC[C@@H](C(=O)N2CCC[C@H]2C(=O)NCCCCNC(=N)N)NC(=O)[C@H](CC(N)=O)NC1=O (Y[Phe(4-F)]VNCP-Agmatine; linker N-5 via X1)
inactive,5.4,Not Active,0.05,88,–,CC(C)CNC(=O)[C@@H](CCCNC(=N)N)NC(=O)[C@@H]1CCCN1C(=O)[C@@H]1CCSCCC(=O)N[C@@H](Cc2ccc(Cl)cc2)C(=O)N[C@@H](Cc2ccccc2)C(=O)N[C@@H](C(C)C)C(=O)N[C@@H](CC(N)=O)C(=O)N1
inactive,28,Not Active,0.07,80,–,CCNC(=O)[C@@H](CCCNC(=N)N)NC(=O)[C@@H]1CSCN1C(=O)[C@@H]1CSCCCC(=O)N[C@@H](Cc2ccc(Cl)cc2)C(=O)N[C@@H](Cc2cccs2)C(=O)N[C@@H](C(C)C)C(=O)N[C@@H](CC(N)=O)C(=O)N1
inactive,23,Not Active,0.1,84,–,CC(C)[C@@H]1NC(=O)[C@H](Cc2cccs2)NC(=O)[C@H](Cc2ccc(Cl)cc2)NC(=O)CCCSC[C@@H](C(=O)N2CCC[C@H]2C(=O)N[C@H](CCCNC(=N)N)C(=O)NCc2ccccc2)NC(=O)[C@H](CC(N)=O)NC1=O
inactive,51,Not Active,0.16,–,–,CC(C)CNC(=O)[C@H](CCCNC(=N)N)NC(=O)[C@@H]1CCCN1C(=O)[C@@H]1CSCCCC(=O)N[C@@H](Cc2ccc(Cl)cc2)C(=O)N[C@@H](Cc2cccs2)C(=O)N[C@@H](C(C)C)C(=O)N[C@@H](CC(N)=O)C(=O)N1
